Measurements: ChEMBL document CHEMBL1121452, “8-Chloro-1-methyl-6-phenyl-4H-s-triazolo[4,3-a][1,4]benzodiazepines with substituents at C-4” (1980)

Key:
Type in all cases: functional
[1] = species: Mus musculus; assay: Evaluated for the antagonism of nicotine induced death (D) in CF1 mice
How it was run: (§1)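 Compounds dissolved or suspended in 0.25% aqueous methylcellulose and given ip to mice in groups of four or six per dose, at several dose levels spaced 0.3 log units apart. Scoring follows previously described procedures. ED50 values in mg/kg were calculated by the Spearman-Karber method.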

[2] = species: Mus musculus; assay: Evaluated for the pentylene induced clonic convulsions (P) in CF1 mice; how it was run: as §1
[3] = species: Mus musculus; assay: Evaluated for antagonistic activity on nicotine-induced tonic-extensor convulsions (TE) in CF1 mice; how it was run: as §1
[4] = species: Mus musculus; assay: Loss of righting reflex (LORR) was evaluated in CF1 mice; how it was run: as §1
[5] = species: Mus musculus; assay: Loss of traction (TR) was evaluated in CF1 mice; how it was run: as §1
[6] = species: Mus musculus; assay: Loss of righting reflex (LORR) was evaluated in mice; how it was run: as §1
[7] = species: Mus musculus; assay: Loss of traction (TR) was evaluated in mice; how it was run: as §1

| Compound | ED50 [1] | ED50 [2] | ED50 [3] | ED50 [4] | ED50 [5] | ED50 [6] | ED50 [7] |
| --- | --- | --- | --- | --- | --- | --- | --- |
| CC(=O)OC1N=C(c2ccccc2)c2cc(Cl)ccc2-n2c(C)nnc21 (centres undefined) | 1 mg/kg | 8.9 mg/kg | 1 mg/kg | > 200 mg/kg | 18 mg/kg | – | – |
| Cc1nnc2n1-c1ccc(Cl)cc1C(c1ccccc1)=NC2C (centres undefined) | 0.056 mg/kg | 0.1 mg/kg | 0.056 mg/kg | – | 1.8 mg/kg | > 200 mg/kg | – |
| CCOC(=O)C1(C)N=C(c2ccccc2)c2cc(Cl)ccc2-n2c(C)nnc21 (centres undefined) | 18 mg/kg | 40 mg/kg | 16 mg/kg | > 200 mg/kg | 112 mg/kg | – | – |
| CCOC(=O)CC1(C(=O)OCC)N=C(c2ccccc2)c2cc(Cl)ccc2-n2c(C)nnc21 (centres undefined) | > 200 mg/kg | > 50 mg/kg | > 200 mg/kg | > 200 mg/kg | > 200 mg/kg | – | – |
| Cc1nnc2n1-c1ccc(Cl)cc1C(c1ccccc1)NC2=O (centres undefined) | – | > 25 mg/kg | > 100 mg/kg | > 100 mg/kg | > 100 mg/kg | – | – |
| Cc1nnc2n1-c1ccc(Cl)cc1C(c1ccccc1)=[N+]([O-])C2 | 0.2 mg/kg | 1.8 mg/kg | 0.2 mg/kg | > 200 mg/kg | 10 mg/kg | – | – |
| Cc1nnc2n1-c1ccc(Cl)cc1C(c1ccccc1)=NC2N (centres undefined) | 0.63 mg/kg | 3.5 mg/kg | 0.36 mg/kg | – | 18 mg/kg | > 100 mg/kg | – |
| CCOC(=O)C1N=C(c2ccccc2)c2cc(Cl)ccc2-n2c(C)nnc21 (centres undefined) | 45 mg/kg | > 100 mg/kg | 50 mg/kg | – | > 100 mg/kg | > 100 mg/kg | – |
| Cc1nnc2n1-c1ccc(Cl)cc1C1(c3ccccc3)ON1C2 (centres undefined) | 0.12 mg/kg | 0.2 mg/kg | 0.12 mg/kg | > 25 mg/kg | 2.5 mg/kg | – | – |
| Cc1nnc2n1-c1ccc(Cl)cc1C(c1ccccc1)=NC2CC(=O)O (centres undefined) | 0.9 mg/kg | 5 mg/kg | 0.9 mg/kg | – | 13 mg/kg | > 200 mg/kg | – |
| Cc1nnc2n1-c1ccc(Cl)cc1C(c1ccccc1)N=C2N (centres undefined) | 40 mg/kg | > 100 mg/kg | 40 mg/kg | > 200 mg/kg | > 200 mg/kg | – | – |
| CCOC(=O)C1(N)N=C(c2ccccc2)c2cc(Cl)ccc2-n2c(C)nnc21 (centres undefined) | 4.5 mg/kg | 32 mg/kg | 3.1 mg/kg | > 200 mg/kg | 159 mg/kg | – | – |
| Cc1nnc2n1-c1ccc(Cl)cc1C(c1ccccc1)=NC2O (centres undefined) [4-HYDROXY-ALPRAZOLAM] | 4 mg/kg | 8.9 mg/kg | 4 mg/kg | > 50 mg/kg | 23 mg/kg | – | – |
| Cc1nnc2n1-c1ccc(Cl)cc1C(c1ccccc1)=NC2 [ALPRAZOLAM] | 0.02 mg/kg | 0.2 mg/kg | 0.02 mg/kg | > 100 mg/kg | – | – | 0.6 mg/kg |
